PvdQ inh – P. aeruginosa PvdQ acylase inhibition. purified PvdQ acylase, fluorescence plate reader. inhibition, % at 10 µM. actives 0.063% (n = 340,000); in the data active = inhibition above about 30%, passing the limit was not always enough;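 also: 0% = vehicle neutral wells and 100% = reference inhibitor wells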
CAL PDZ FP-1 – blocks peptide binding to human CAL PDZ domain; purified CAL PDZ, TMR-peptide fluorescence polarization, 1 h; Q9HD26; inhibition, % at 20 µM; actives 0.02% (n = 330,000);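 active = highest replicate inhibition of at least 40%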;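 also: plate controls were DMSO neutral control wells for no effect and unlabeled competitor peptide control wells for full effect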
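Assay system – tagged CAL PDZ protein CerCALP, purified · Timing – 1 h at RT · Compound – single point, 20 µM · Measured by – fluorescence polarization from S- and P-plane intensities, G-factor corrected · Evaluation – inhibition from polarization loss · Probe or stimulus – TMR reporter peptide T*-PRC34 · Buffer or medium – pH 7.4 phosphate-saline buffer, reducing agent, detergent, IgG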
CAL PDZ FP-2 – blocks peptide binding to the human CAL PDZ domain. Q9HD26. purified CAL PDZ, TMR-peptide fluorescence polarization, 1 h. inhibition, % at 24.9 µM. actives 0.92% (n = 300,000). AID 602252;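 active = mean inhibition of at least 30% with at least half of replicates also reaching 30%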;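 also: 0% = DMSO neutral control and 100% = excess unlabeled competitor peptide PRC23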
Glyco luc inh – blocks N-linked glycosylation in D54 reporter cells | D54 ERlucT glycosylation luciferase reporter, 24 h; percent of 100 nM tunicamycin response | reporter increase, % at 12.5 µM | actives 0.23% (n = 360,000);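 active = mean luciferase reporter signal, scaled so untreated is 0 and the glycosylation-blocking control 100, at or above a set limit in every replicate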;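 also: luciferase carries N-glycosylation sites so blocking glycosylation raises the light; 0% = median of neutral control wells and 100% = median of 100 nM tunicamycin wells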
CDK5 p35 inh – CDK5/p35 (human) kinase inhibition; Q00535+Q15078; actives 0.01% (n = 330,000); AID 488839; Recombinant CDK5/p35, ADP-Glo luminescence, 60 min; inhibition, % at 10 µM;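 active = highest replicate inhibition of at least 50% and at least 75% of replicates reaching 50%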;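 also: plate controls were DMSO neutral control for no effect and GW8510 at 10 µM for full effect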
Target sequence (Q00535 whole entry, looked up): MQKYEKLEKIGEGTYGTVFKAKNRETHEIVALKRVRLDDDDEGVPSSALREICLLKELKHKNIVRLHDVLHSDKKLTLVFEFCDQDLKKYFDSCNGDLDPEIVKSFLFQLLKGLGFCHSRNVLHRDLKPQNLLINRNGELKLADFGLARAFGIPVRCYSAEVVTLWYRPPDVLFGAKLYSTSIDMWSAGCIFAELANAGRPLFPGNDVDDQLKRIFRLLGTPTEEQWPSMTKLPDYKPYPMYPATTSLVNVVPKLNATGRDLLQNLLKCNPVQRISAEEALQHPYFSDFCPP
Target sequence (Q15078 whole entry, looked up): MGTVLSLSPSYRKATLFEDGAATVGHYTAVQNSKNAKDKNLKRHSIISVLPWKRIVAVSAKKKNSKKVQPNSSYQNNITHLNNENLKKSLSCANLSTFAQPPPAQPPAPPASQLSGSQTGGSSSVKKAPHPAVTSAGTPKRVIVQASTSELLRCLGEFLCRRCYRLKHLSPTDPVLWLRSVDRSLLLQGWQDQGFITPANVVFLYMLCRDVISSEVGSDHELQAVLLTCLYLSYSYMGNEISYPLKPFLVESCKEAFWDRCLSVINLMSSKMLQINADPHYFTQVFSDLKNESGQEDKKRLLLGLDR
Vif inh – blocks HIV Vif function | HEK293T cells, Vif self-association by quenched fluorescence, imaging, 24 h | AID 602346 | inhibition, % at 7.49 µM | actives 0.35% (n = 340,000); in the data active = inhibition above about 50%, passing the limit was not always enough
Starred values were filed as active, the others as inactive. This is a sample that favours compounds with a hit; in the whole collection about 1.4% have one here.

`COC(=O)c1ccc(NC(=O)c2cc(-c3ccncc3)nc3ccccc23)cc1` gave PvdQ inh -12, CAL PDZ FP-1 -3, CAL PDZ FP-2 -4, Glyco luc inh 13, CDK5 p35 inh -1 and Vif inh 14.
Screening C[C@H](CO)N1C[C@H](C)[C@H](CN(C)S(=O)(=O)c2cn(C)cn2)Oc2ccc(NC(=O)Nc3ccc(C(F)(F)F)cc3)cc2CC1=O returned PvdQ inh -17, CAL PDZ FP-1 -2, CAL PDZ FP-2 -4, Glyco luc inh 60*, CDK5 p35 inh -5 and Vif inh 5.
For CCOC(=O)C1CCN(c2nc(-c3ccccc3)nc3c2oc2ccccc23)CC1 the results were PvdQ inh -13, CAL PDZ FP-1 0, CAL PDZ FP-2 -16, Glyco luc inh 1, CDK5 p35 inh -2 and Vif inh -2.
`CCOC(=O)Nc1ccc(C(=O)/C=C/c2ccccc2)cc1` gave PvdQ inh -11, CAL PDZ FP-1 -1, CAL PDZ FP-2 79*, Glyco luc inh 7, CDK5 p35 inh -2 and Vif inh -2.
Cc1cccc2nc(CSc3nc4ccc([N+](=O)[O-])cc4[nH]3)c(Br)n12 was read as PvdQ inh -14, CAL PDZ FP-1 0, CAL PDZ FP-2 -4, Glyco luc inh 2, CDK5 p35 inh -3 and Vif inh 54*.
Screening CCOC(=O)C1(Cc2ccccc2)CCCN(C(=O)c2ccc(-n3ccnc3)cc2)C1 (stereo unspecified) returned PvdQ inh -17, CAL PDZ FP-1 -2, CAL PDZ FP-2 38*, Glyco luc inh 0, CDK5 p35 inh 0 and Vif inh -10.
COc1cc(OC)cc(C(=O)NNC(=O)c2ccc3c(c2)OCCO3)c1 was read as PvdQ inh -12, CAL PDZ FP-1 0, Glyco luc inh 1, CDK5 p35 inh 0 and Vif inh 14.
C/C(=N/NC(=O)c1cccs1)c1ccc(NC(=O)COc2ccc(Cl)cc2Cl)cc1 was read as PvdQ inh -3, CAL PDZ FP-1 -1, CAL PDZ FP-2 -19, Glyco luc inh 40*, CDK5 p35 inh 0 and Vif inh inconclusive.
`CCc1ccc(C2C(C#N)=C(N)SC(N)=C2C#N)s1` gave PvdQ inh 1, CAL PDZ FP-1 -4, CAL PDZ FP-2 -7, Glyco luc inh 0, CDK5 p35 inh 2 and Vif inh 77*.
Screening NS(=O)(=O)c1ccc(CCNC(=O)COC(=O)Cc2ccc([N+](=O)[O-])cc2)cc1 returned PvdQ inh -10, CAL PDZ FP-1 1, CAL PDZ FP-2 34*, Glyco luc inh 3, CDK5 p35 inh 1 and Vif inh -1.
`COC(=O)c1cc(-c2ccccc2)on1` gave PvdQ inh -2, CAL PDZ FP-1 -1, CAL PDZ FP-2 -1, Glyco luc inh 1, CDK5 p35 inh 1 and Vif inh -2.
`CCN1CCN(C(CNS(=O)(=O)c2ccc(C)cc2)c2cccnc2)CC1` (stereo unspecified) gave PvdQ inh 8, CAL PDZ FP-1 -1, CAL PDZ FP-2 -5, Glyco luc inh 1, CDK5 p35 inh 0 and Vif inh 53*.
Screening COc1cccc(NC(=S)N2CCN(S(=O)(=O)c3ccc(F)cc3)CC2)c1 returned PvdQ inh -16, CAL PDZ FP-1 -3, CAL PDZ FP-2 0, Glyco luc inh -2, CDK5 p35 inh 2 and Vif inh 1.
Cc1ccc2c(c1)C(=O)CCN2 was read as PvdQ inh 8, CAL PDZ FP-1 0, CAL PDZ FP-2 0, Glyco luc inh 2, CDK5 p35 inh 1 and Vif inh 51*.
Screening Nc1nonc1-n1nnc(C(=O)N/N=C/c2ccccn2)c1CNc1ccccc1 returned PvdQ inh -6, CAL PDZ FP-1 0, CAL PDZ FP-2 131*, Glyco luc inh 2, CDK5 p35 inh 0 and Vif inh -4.
O=C(CN1C(=O)NC(c2ccc(F)cc2)C1=O)NC1CCCCC1 (stereo unspecified) was read as PvdQ inh -14, CAL PDZ FP-1 -1, CAL PDZ FP-2 88*, Glyco luc inh -1, CDK5 p35 inh 0 and Vif inh -5.
CCOc1c(C(N)=O)c(-c2ccccc2)c2c(=O)[nH]c3ccccc3n12 was read as PvdQ inh 4, CAL PDZ FP-1 1, CAL PDZ FP-2 -1, Glyco luc inh 1, CDK5 p35 inh -1 and Vif inh 32*.
`COc1cc2cnc(-c3cccnc3)cc2cc1OC` gave PvdQ inh -2, CAL PDZ FP-1 0, CAL PDZ FP-2 2, Glyco luc inh 3, CDK5 p35 inh 2 and Vif inh 5.
N#CC(c1ccc(Cl)cc1)c1ccc(Cl)nn1 (stereo unspecified) was read as PvdQ inh 80*, CAL PDZ FP-1 -1, CAL PDZ FP-2 -2, Glyco luc inh -1, CDK5 p35 inh 0 and Vif inh -5.
`COc1cc2c(cc1OC)C(c1cccs1)N(C(=O)c1cccc(S(=O)(=O)N(C)C)c1)CC2` (stereo unspecified) gave PvdQ inh -8, CAL PDZ FP-1 -3, CAL PDZ FP-2 -4, Glyco luc inh 32*, CDK5 p35 inh 1 and Vif inh -5.
For CC1CCC(NC(=O)CCN2C(=O)C3CC=CCC3C2=O)CC1 (stereo unspecified) the results were PvdQ inh -9, CAL PDZ FP-1 0, CAL PDZ FP-2 67*, Glyco luc inh -3, CDK5 p35 inh -1 and Vif inh 9.
Screening COc1ccc(NC(=O)CN(C)C2CCCCC2)c([N+](=O)[O-])c1 returned PvdQ inh -24, CAL PDZ FP-1 1, CAL PDZ FP-2 -4, Glyco luc inh 1, CDK5 p35 inh 0 and Vif inh -21.
For CC(C)(C)C(=O)NC(=S)NCc1ccccc1 the results were PvdQ inh 9, CAL PDZ FP-1 -1, CAL PDZ FP-2 1, Glyco luc inh 1, CDK5 p35 inh -1 and Vif inh -1.
For COc1cccc(C(=O)NC(=S)Nc2ccc(N3CCCC3)cc2)c1 the results were PvdQ inh -14, CAL PDZ FP-1 1, CAL PDZ FP-2 -2, Glyco luc inh 4, CDK5 p35 inh 0 and Vif inh -2.
Screening O=C(NCCCN1CCOCC1)c1cc2c(s1)CCCC2 returned PvdQ inh -14, CAL PDZ FP-1 0, CAL PDZ FP-2 -2, Glyco luc inh 2, CDK5 p35 inh -4 and Vif inh 3.
Screening Cc1cc(C)c2c(c1)/C(=N/NC(=O)c1ccc(O)cc1)CCC2 returned PvdQ inh -3, CAL PDZ FP-1 0, CAL PDZ FP-2 69*, Glyco luc inh 0, CDK5 p35 inh -1 and Vif inh 5.
For Cc1ccc(C)c(NC(=O)CSc2n[nH]c(-c3ccncc3)n2)c1 the results were PvdQ inh -21, CAL PDZ FP-1 -1, CAL PDZ FP-2 -1, Glyco luc inh 1, CDK5 p35 inh -2 and Vif inh 3.
For Cn1c2ccccc2c2ccc3c(c21)C(=O)C=CC3=O the results were PvdQ inh -1, CAL PDZ FP-1 4, CAL PDZ FP-2 1, Glyco luc inh inconclusive, CDK5 p35 inh 1 and Vif inh -10.

Assay outcomes from PubChem BioAssay.
